Source: ChEMBL document CHEMBL1129288, “Design and synthesis of non-peptide Ras CAAX mimetics as potent farnesyltransferase inhibitors” (J Med Chem, 1996)

Experiments:
[1] = target: T1, Protein farnesyltransferase (Homo sapiens, UniProt P49354+P49356); experiment: In vitro inhibition of Farnesyltransferase; type: protein-complex assay
Summary of the method: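 Partially purified FTase from human Burkitt lymphoma (Daudi) cells, incubated with [³H]FPP and recombinant H-Ras-CVLS for 30 min at 37 °C.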

[2] = target: Geranylgeranyl transferase type I (Homo sapiens, UniProt P49354+P53609); experiment: In vitro inhibition of Geranylgeranyl transferase type I; type: protein-complex assay
Summary of the method: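 Partially purified GGTase I from human Burkitt lymphoma (Daudi) cells, incubated for 30 min at 37 °C.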

[3] = target: T1, Protein farnesyltransferase; experiment: Inhibition of human Burkitt lymphoma (Daudi) cell farnesyltransferase; settings: target entry is the homologue from another species

SMILES	IC50 [1]	IC50 [2]	IC50 [3]
N[C@@H](CS)CNc1ccc(-c2ccccc2C(=O)O)cc1		140 µM	0.543 µM
N[C@@H](CS)CNc1ccc(-c2ccccc2)cc1	1.07 µM	> 100 µM	
N[C@@H](CS)C(=O)NCc1cccc(-c2cccc(C(=O)O)c2)c1	100 µM	> 100 µM	
N[C@@H](CS)C(=O)Nc1ccc(-c2cccc(C(=O)O)c2)cc1	13.5 µM	100 µM	
N[C@@H](CS)CNCc1cccc(-c2cccc(C(=O)O)c2)c1	11 µM	35 µM	
N[C@@H](CS)CNc1ccc(-c2ccc(C(=O)O)cc2)cc1		> 100 µM	

Results, then the molecule that gave them:

IC50 [1]	IC50 [2]	IC50 [3]	SMILES
0.71 µM	> 100 µM		Cc1cccc(-c2ccc(NC[C@@H](N)CS)cc2)c1
0.04 µM	43.6 µM		COc1cc(NC[C@@H](N)CS)ccc1-c1cccc(C(=O)O)c1
0.114 µM	100 µM		N[C@@H](CS)CNc1ccc(-c2cccc(C(=O)O)c2)cc1
0.917 µM	> 100 µM		COC(=O)c1cccc(-c2ccc(NC[C@@H](N)CS)cc2)c1
0.2 µM			CC[C@H](C)[C@H](NC(=O)[C@@H](NC(=O)[C@@H](N)CS)C(C)C)C(=O)N[C@@H](CCSC)C(=O)O
0.15 µM			CSCC[C@H](NC(=O)c1ccc(NC(=O)[C@@H](N)CS)cc1)C(=O)O
